This is an account of results in ChEMBL document CHEMBL1124464, “Peripherally acting enkephalin analogues. 2. Polar tri- and tetrapeptides” (1989).

Each structure is given as a SMILES string. Bounds are passed on as bounds.

The species entered for the first test is Mus musculus. Briefly: Dose ratio in the presence and absence of the peripheral opioid antagonist in N-methyl-nalorphine in AA writhing mice.
Conditions: not given
It is filed as functional. In short, it runs like this:
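Acetic acid (0.6%, ip) writhing in male TFW mice; N-methylnalorphine 11.5 mg kg-1 ip 20 min before subcutaneous agonist. Writhes counted 5 min from 15 min post-irritant. Dose ratio taken as the shift between parallel regression lines with and without antagonist.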
Consider `CC(=O)O.CCN(CCc1ccccc1F)C(=O)CNC(=O)[C@@H](CCCN=C(N)N)NC(=O)[C@@H](N)Cc1ccc(O)cc1`, for which the Ratio is given as 13.3.

In the case of `CC(=O)O.CCN(Cc1ccc(F)cc1)C(=O)CNC(=O)[C@@H](CCCN=C(N)N)NC(=O)[C@H](Cc1ccc(O)cc1)N=C(N)N`, the Ratio was 6.4.

Turning to `CC(=O)O.CCN(CCc1ccc(Cl)c(Cl)c1)C(=O)CNC(=O)[C@@H](CCCN=C(N)N)NC(=O)[C@H](Cc1ccc(O)cc1)N=C(N)N`, the Ratio is 1.

On to `CC(=O)O.CCN(CCc1ccc([N+](=O)[O-])cc1)C(=O)CNC(=O)[C@@H](CCCN=C(N)N)NC(=O)[C@@H](N)Cc1ccc(O)cc1`, for which the Ratio came to 4.5.

Consider `CC(=O)O.CCN(Cc1ccccc1[N+](=O)[O-])C(=O)CNC(=O)[C@@H](CCCN=C(N)N)NC(=O)[C@@H](N)Cc1ccc(O)cc1`, for which the Ratio was determined as 2.8.

A further test deals with Mus musculus. Briefly: Antinociceptive activity of subcutaneously administered compound (30 mg) in acetic acid (AA) induced writhing mice. It is filed as functional.
Conditions: not given
In short, it runs like this:
(§1)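 Male TFW mice, groups of five to six, given drug subcutaneously (10 mL kg-1), then ip acetic acid 0.6% at 25 mL kg-1. Writhes counted for 5 min beginning 15 min after acetic acid. ED50 = dose reducing writhes 50% versus vehicle, by linear regression.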
The compound `CC(=O)O.CCN(CCCc1ccc([N+](=O)[O-])cc1)C(=O)CNC(=O)[C@@H](CCCN=C(N)N)NC(=O)[C@@H](N)Cc1ccc(O)cc1` yielded an Inhibition of 0%.

A further test relates to Mus musculus. In words: Antinociceptive activity of perorally administered compound in phenyl-p-benzoquinone induced writhing mice. It is filed as functional. Particulars: po. In short, it runs like this:
(§2)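 Female CD1 mice, groups of five to six, dosed orally by blunt intragastric needle (10 mL kg-1) 30 min before ip phenyl-p-benzoquinone 2.5 mg kg-1. Abdominal constrictions/hind-limb extensions counted over 2.5 min starting 10 min after PBQ. ED50 = dose halving writhes versus vehicle, by linear regression.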
Background: An intraperitoneal irritant provokes the stretching counted in writhing tests.
As for `CC(=O)O.CCN(CCc1ccc([N+](=O)[O-])cc1)C(=O)CNC(=O)[C@@H](CCCN=C(N)N)NC(=O)[C@@H](N)Cc1ccc(O)cc1`, the ED50 amounted to 43.5 mg/kg.

Another test is filed under the species Cavia porcellus. Briefly: Inhibition of electrically induced contractions on the guinea pig ileum. Particulars: read-out: ED50 (the source's name). It is filed as functional. In short, it runs like this:
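Guinea pig ileum contractions evoked by coaxial stimulation at 0.1 Hz, 0.5-ms pulses, supramaximal voltage, recorded isometrically; dose-response curves built with 15-min washout between doses.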
Turning to `CC(=O)O.CCN(CCCc1ccc([N+](=O)[O-])cc1)C(=O)CNC(=O)[C@@H](CCCN=C(N)N)NC(=O)[C@@H](N)Cc1ccc(O)cc1`, the EC50 was 1800 nM.

Take `CC(=O)O.CCN(CCc1ccccc1F)C(=O)CNC(=O)[C@@H](CCCN=C(N)N)NC(=O)[C@@H](N)Cc1ccc(O)cc1`: the EC50 stood at 22 nM.

Take `CC(=O)O.CCN(Cc1ccc(F)cc1)C(=O)CNC(=O)[C@@H](CCCN=C(N)N)NC(=O)[C@H](Cc1ccc(O)cc1)N=C(N)N`: the EC50 amounted to 46 nM.

`CC(=O)O.CCN(CCc1ccc(Cl)c(Cl)c1)C(=O)CNC(=O)[C@@H](CCCN=C(N)N)NC(=O)[C@H](Cc1ccc(O)cc1)N=C(N)N`: the EC50 was less than 100 nM.

With `CC(=O)O.CCN(CCc1ccc([N+](=O)[O-])cc1)C(=O)CNC(=O)[C@@H](CCCN=C(N)N)NC(=O)[C@@H](N)Cc1ccc(O)cc1`, the EC50 is 48.6 nM.

For the compound `CC(=O)O.CCN(Cc1ccccc1[N+](=O)[O-])C(=O)CNC(=O)[C@@H](CCCN=C(N)N)NC(=O)[C@@H](N)Cc1ccc(O)cc1`, the EC50 was determined as 522 nM.

A further test relates to Rodentia sp. In words: Antinociceptive activity in the hot plate test (central activity) in rodents, when compound administered subcutaneously at 10 mg. It is filed as functional.
Conditions: not given
In short, it runs like this:
(§3)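 Male CFLP mice, groups of five to six, placed on a copper surface held at 55 °C; latency to paw licking/shaking or jumping recorded, 30-s cut-off. Drug given subcutaneously at 10 mL kg-1. ED50 = dose doubling response latency versus vehicle, by parallel-line probit analysis.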
(In general: In hot-plate and tail-flick tests a longer latency is read as antinociception.)
Take `CC(=O)O.CCN(CCc1ccccc1F)C(=O)CNC(=O)[C@@H](CCCN=C(N)N)NC(=O)[C@@H](N)Cc1ccc(O)cc1`: the Inhibition was found to be 0%.

A further test concerns Rodentia sp. In words: Antinociceptive activity in the hot plate test (central activity) in rodents, when compound administered subcutaneously at 100 mg. It is filed as functional.
Conditions: not given
In short, it runs like this: as §3
`CC(=O)O.CCN(CCc1ccc([N+](=O)[O-])cc1)C(=O)CNC(=O)[C@@H](CCCN=C(N)N)NC(=O)[C@@H](N)Cc1ccc(O)cc1` registered an Inhibition of 0%.

The subject of a further test is Mus musculus. In words: Antinociceptive activity of subcutaneously administered compound in phenyl-p-benzoquinone induced writhing mice. It is filed as functional.
Conditions: not given
In short, it runs like this: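 Groups of five to six female CD1 mice given drug subcutaneously (10 mL kg-1) 30 min before ip phenyl-p-benzoquinone 2.5 mg kg-1. Writhes (abdominal constrictions/hind-limb extensions) counted over 2.5 min from 10 min post-PBQ. ED50, the dose giving 50% fewer writhes than vehicle, from linear regression.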
In the case of `CC(=O)O.CCN(Cc1ccc(F)cc1)C(=O)CNC(=O)[C@@H](CCCN=C(N)N)NC(=O)[C@H](Cc1ccc(O)cc1)N=C(N)N`, the ED50 was found to be 1.7 mg/kg.

The same test, now with this note: Mus musculus, sc; read-out: ED50.
As to `CC(=O)O.CCN(CCc1ccccc1F)C(=O)CNC(=O)[C@@H](CCCN=C(N)N)NC(=O)[C@@H](N)Cc1ccc(O)cc1`, the median effective dose (ED50) stood at 13.7 mg/kg.

Consider `CC(=O)O.CCN(CCc1ccc(Cl)c(Cl)c1)C(=O)CNC(=O)[C@@H](CCCN=C(N)N)NC(=O)[C@H](Cc1ccc(O)cc1)N=C(N)N`, for which the ED50 turned out to be 0.2 mg/kg.

Take `CC(=O)O.CCN(CCc1ccc([N+](=O)[O-])cc1)C(=O)CNC(=O)[C@@H](CCCN=C(N)N)NC(=O)[C@@H](N)Cc1ccc(O)cc1`: the ED50 was determined as 17.5 mg/kg.

On to `CC(=O)O.CCN(Cc1ccccc1[N+](=O)[O-])C(=O)CNC(=O)[C@@H](CCCN=C(N)N)NC(=O)[C@@H](N)Cc1ccc(O)cc1`, for which the median effective dose (ED50) amounted to 60.3 mg/kg.

Another test relates to Mus musculus. Briefly: Antinociceptive activity of perorally administered compound (50 mg) in phenyl-p-benzoquinone induced writhing mice. It is filed as functional.
Conditions: not given
In short, it runs like this: as §2
In turn, `CC(=O)O.CCN(CCc1ccccc1F)C(=O)CNC(=O)[C@@H](CCCN=C(N)N)NC(=O)[C@@H](N)Cc1ccc(O)cc1` came in with an Inhibition of 0%.

The next test deals with Mus musculus. In words: Antinociceptive activity of perorally administered compound (20 mg) in phenyl-p-benzoquinone induced writhing mice.
Conditions: not given
It is filed as functional. In short, it runs like this:
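Female CD1 mice (Charles River), groups of five to six, dosed orally by blunt intragastric needle (10 mL kg-1) 30 min before ip PBQ at 2.5 mg kg-1. Abdominal constrictions/hind-limb extensions were counted over 2.5 min starting 10 min after PBQ. ED50 is the dose halving writhes versus vehicle, estimated by linear regression.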
In the case of `CC(=O)O.CCN(Cc1ccc(F)cc1)C(=O)CNC(=O)[C@@H](CCCN=C(N)N)NC(=O)[C@H](Cc1ccc(O)cc1)N=C(N)N`, the Inhibition amounted to 12%.

`CC(=O)O.CCN(CCc1ccc(Cl)c(Cl)c1)C(=O)CNC(=O)[C@@H](CCCN=C(N)N)NC(=O)[C@H](Cc1ccc(O)cc1)N=C(N)N` registered an Inhibition of 14%.

A further test deals with Rodentia sp. In words: (§4) Antinociceptive activity in the hot plate test (central activity) in rodents, when compound administered subcutaneously at 50 mg. It is filed as functional.
Conditions: not given
In short, it runs like this:
as §3
For the compound `CC(=O)O.CCN(Cc1ccccc1[N+](=O)[O-])C(=O)CNC(=O)[C@@H](CCCN=C(N)N)NC(=O)[C@@H](N)Cc1ccc(O)cc1`, the Inhibition amounted to 0%.

The subject of a further test is Mus musculus. The description is as §4. It is filed as functional.
Conditions: not given
In short, it runs like this:
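Male CFLP mice (Hacking and Churchill), groups of five to six, dosed sc at 10 mL kg-1 and placed on a copper surface held at 55 °C. Signs of discomfort (paw licking/shaking, jumping) were scored, with a 30-s cut-off. ED50 is the dose doubling response latency versus vehicle, estimated by parallel-line probit analysis.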
Take `CC(=O)O.CCN(Cc1ccc(F)cc1)C(=O)CNC(=O)[C@@H](CCCN=C(N)N)NC(=O)[C@H](Cc1ccc(O)cc1)N=C(N)N`: the Inhibition was 0%.

Compound `CC(=O)O.CCN(CCc1ccc(Cl)c(Cl)c1)C(=O)CNC(=O)[C@@H](CCCN=C(N)N)NC(=O)[C@H](Cc1ccc(O)cc1)N=C(N)N` came in with an Inhibition of 0%.

A further test has as its system Mus musculus. In words: Antinociceptive activity of subcutaneously administered compound in acetic acid (AA) induced writhing mice. It is filed as functional. Particulars: sc. In short, it runs like this:
as §1
In turn, `CC(=O)O.CCN(CCc1ccccc1F)C(=O)CNC(=O)[C@@H](CCCN=C(N)N)NC(=O)[C@@H](N)Cc1ccc(O)cc1` registered a median effective dose (ED50) of 0.3 mg/kg.

`CC(=O)O.CCN(Cc1ccc(F)cc1)C(=O)CNC(=O)[C@@H](CCCN=C(N)N)NC(=O)[C@H](Cc1ccc(O)cc1)N=C(N)N` registered a 50% effective dose (ED50) of 0.32 mg/kg.

In turn, `CC(=O)O.CCN(CCc1ccc(Cl)c(Cl)c1)C(=O)CNC(=O)[C@@H](CCCN=C(N)N)NC(=O)[C@H](Cc1ccc(O)cc1)N=C(N)N` came in with a 50% effective dose (ED50) of 0.62 mg/kg.

The compound `CC(=O)O.CCN(CCc1ccc([N+](=O)[O-])cc1)C(=O)CNC(=O)[C@@H](CCCN=C(N)N)NC(=O)[C@@H](N)Cc1ccc(O)cc1` yielded a 50% effective dose (ED50) of 3.1 mg/kg.

The compound `CC(=O)O.CCN(Cc1ccccc1[N+](=O)[O-])C(=O)CNC(=O)[C@@H](CCCN=C(N)N)NC(=O)[C@@H](N)Cc1ccc(O)cc1` returned a 50% effective dose (ED50) of 6.1 mg/kg.

In general, Inhibition refers to the change of the read-out against control, counted positive when it falls. Read a high Inhibition as strong suppression. As a reminder, the ED50 is the dose at which the effect has come halfway, by size or by number of responders.
